Data set [1] concerns the target T1, Cytochrome P450 3A4 (Homo sapiens, UniProt P08684). The data set can be described thus: Inhibition of recombinant human CYP3A4 expressed in baculovirus infected insect cells preincubated for 30 mins using fluorescent substrate. The data set is classed as ADME.
The target of data set [2] is T1, Cytochrome P450 3A4. The data set can be described thus: Inhibition of recombinant human CYP3A4 expressed in baculovirus infected insect cells using fluorescent substrate. The data set is classed as ADME.
Data set [3] is described as follows: Inhibition of gamma-secretase in HEK293 cells expressing human APP Swedish/London mutant assessed as reduction in amyloid beta 40 level after 5 hrs by sandwich immunoassay. The data set is classed as cell-based. The following applies: HEK293, 5 h. In outline:
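HEK293 cells stably transfected with human APP cDNA carrying Swedish and London mutations were exposed to inhibitor for 5 h. Aβ40 in conditioned medium was measured by MSD sandwich immunoassay (TAG-G2-10/biotin-4G8). IC50 came from a four-parameter variable-slope nonlinear fit, with duplicate or triplicate measurements per experiment.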

A short description of data set [4]: AUC (0 to 6 hrs) in Sprague-Dawley rat at 30 mg/kg, po by LC-MS/MS analysis. The data set is classed as ADME, organism-based. Also noted: dose 30 mg/kg, time < 6 hr, route oral. The following applies: in vivo. An outline of the steps: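 Two fasted male Sprague-Dawley rats per compound, femoral-artery cannulated, were dosed orally in 0.5% methylcellulose. Serial heparinized blood was taken at 0.5, 1, 2, 3, 4 and 6 h, and plasma was stored at -20 °C. Compound levels were measured by LC-MS/MS using compound-specific SRM transitions from [MH]+, and AUC was taken over 0–6 h.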

Data set [5] concerns the target T1, Cytochrome P450 3A4. Description: Inhibition of CYP3A4 (unknown origin). The data set is classed as ADME. An outline of the steps:
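Recombinant CYP3A4 was co-incubated with compound, and fluorescent product formed from a […] coumarin or fluorescein substrate was read out. Values are means of two experiments.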

Data set [6] concerns the target T1, Cytochrome P450 3A4. The data set can be described thus: Inhibition of CYP3A4 (unknown origin) preincubated with enzyme. The data set is classed as ADME. In outline:
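Recombinant CYP3A4 was pre-incubated with compound, and data were collected 30 min after the compound was combined with enzyme. Read-out was fluorescent product formed from a […] substrate. Values are means of two experiments.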

A short description of data set [7]: Inhibition of gamma-secretase in HEK293 cells expressing APP London mutant assessed as reduction in amyloid beta 40 level after 5 hrs by immunoassay. The following applies: Homo sapiens, HEK293, 5 h.
Another data set deals with Mus musculus. Description: In vivo inhibition of gamma-secretase in CRND8 transgenic mouse model of Alzheimers disease expressing APP Swedish/Indiana familial mutant assessed as reduction in amyloid beta 40 level in plasma at 30 mg/kg administered as single dose via oral gavage after 3 hrs by sandwich immunoassay. The data set is classed as functional. In outline:
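Transgenic CRND8 mice (5–7 weeks, male and female, counterbalanced, singly housed) received a single oral gavage dose in 20% hydroxypropyl-β-cyclodextrin. Mice were killed by CO2 at 3 h, and EDTA plasma was collected from the posterior vena cava. Plasma Aβ40 was quantified by MSD sandwich immunoassay (biotin-4G8/S-tag G2-10) and compared with a vehicle-only group.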

The record followed here is ChEMBL document CHEMBL3870321, “Substituted 4-morpholine N-arylsulfonamides as γ-secretase inhibitors” (Eur J Med Chem, 2016).

Where only a bound is given, the exact number is not on record here.

T1 sequence (P08684 whole entry): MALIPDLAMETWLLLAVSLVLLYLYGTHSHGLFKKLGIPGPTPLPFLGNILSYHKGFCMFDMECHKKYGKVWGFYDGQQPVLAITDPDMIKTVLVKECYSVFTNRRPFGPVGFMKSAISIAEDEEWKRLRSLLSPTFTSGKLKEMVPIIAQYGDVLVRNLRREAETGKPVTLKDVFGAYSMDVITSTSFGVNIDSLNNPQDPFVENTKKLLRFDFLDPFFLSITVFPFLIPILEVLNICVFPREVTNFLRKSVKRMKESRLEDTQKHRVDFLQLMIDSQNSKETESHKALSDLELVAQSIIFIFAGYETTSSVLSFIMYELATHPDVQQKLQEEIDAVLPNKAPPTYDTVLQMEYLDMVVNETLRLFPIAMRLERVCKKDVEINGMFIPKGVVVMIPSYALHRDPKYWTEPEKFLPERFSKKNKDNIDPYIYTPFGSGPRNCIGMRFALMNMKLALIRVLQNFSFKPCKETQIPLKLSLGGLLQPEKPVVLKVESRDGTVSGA

The term IC50 denotes the concentration needed to halve the response being measured. For orientation: AUC(0-t) means exposure summed from dosing to a finite time, without extrapolation to infinity. On to `O=C(CC1([C@H]2COC[C@@H](C3CC3)N2S(=O)(=O)c2ccc(Cl)cc2)CC1)N1CC2CCC(C1)N2CCO`, for which the half-inhibitory concentration (IC50) on Cytochrome P450 3A4 [1] was less than 400 nM; at Cytochrome P450 3A4 [2], more than 30000 nM; in data set [3] it was 6 nM. This molecule also had an AUC(0-t) at 6 h in data set [4] of 2730 ng·h/mL.

With `O=C(CC1([C@H]2COC[C@@H](C3CC3)N2S(=O)(=O)c2ccc(Cl)cc2)CC1)N1CC2CCC(C1)N2`, in data set [3], the half-inhibitory concentration (IC50) was 3.5 nM. The molecule further showed an AUC(0-t) at 6 h in data set [4] of 1160 ng·h/mL.

Take `C[C@H]1CN(C(C)(C)CO)CCN1C(=O)CC1([C@H]2COC[C@@H](C3CC3)N2S(=O)(=O)c2ccc(F)cc2)CC1`: the IC50 is 2200 nM at Cytochrome P450 3A4 [1], more than 30000 nM at Cytochrome P450 3A4 [2] and 14 nM in data set [3].

In the case of `O=C(CC1([C@H]2CO[C@H]3CCC[C@H]3N2S(=O)(=O)c2ccc(Cl)cc2)CC1)N1CC[C@@H](CO)C1`, the IC50 on Cytochrome P450 3A4 [1] worked out at 30000 nM; on Cytochrome P450 3A4 [2] it was 30000 nM; in data set [3], 18 nM.

`O=C(CC1([C@H]2CO[C@H]3CCC[C@H]3N2S(=O)(=O)c2ccc(Cl)cc2)CC1)N1CCC(CO)CC1`: the half-inhibitory concentration (IC50) at Cytochrome P450 3A4 [1] turned out to be 30000 nM; at Cytochrome P450 3A4 [2] it was 30000 nM; in data set [3] it was 1.8 nM. In data set [4], this molecule gave an AUC(0-t) at 6 h of 36 ng·h/mL.

With `O=S(=O)(c1ccc(Cl)cc1)N1[C@@H](CO)CCC[C@H]1c1cccc(F)c1`, the IC50 on Cytochrome P450 3A4 [5] worked out at 13900 nM; at Cytochrome P450 3A4 [6], 30000 nM; in data set [7] it was 671 nM.

`O=C(CC1([C@H]2CO[C@H]3CCC[C@H]3N2S(=O)(=O)c2ccc(Cl)cc2)CC1)N1CCC(N2CCCCC2)CC1`: the IC50 on Cytochrome P450 3A4 [1] came out at 8000 nM; at Cytochrome P450 3A4 [2], 21000 nM; in data set [3] it was 1.7 nM.

Turning to `O=C(CC1([C@H]2COC[C@@H](C3CC3)N2S(=O)(=O)c2ccc(F)cc2)CC1)N1CCC(N2CCCCC2)CC1`, the IC50 on Cytochrome P450 3A4 [1] was 1500 nM; at Cytochrome P450 3A4 [2], more than 30000 nM; in data set [3] it was 30 nM. In data set [4], the area under the curve AUC(0-t) at 6 h is 575 ng·h/mL.

As to `O=C(CC1([C@H]2COC[C@@H](C3CC3)N2S(=O)(=O)c2ccc(Cl)cc2)CC1)N1C2CCC1CC(N1CCCCC1)C2` (stereo not given in full), the IC50 was 2000 nM at Cytochrome P450 3A4 [1], more than 30000 nM at Cytochrome P450 3A4 [2] and 12 nM in data set [3]. Besides, the AUC(0-t) at 6 h in data set [4] came to 1290 ng·h/mL.

As for `CC(=O)N1CCN(C(=O)CC2([C@H]3COC[C@@H](C4CC4)N3S(=O)(=O)c3ccc(F)cc3)CC2)CC1`, the IC50 is 17000 nM at Cytochrome P450 3A4 [1], 30000 nM on Cytochrome P450 3A4 [2] and 67 nM in data set [3]. The same molecule displayed an AUC(0-t) at 6 h in data set [4] of 3160 ng·h/mL.

With `O=S(=O)(c1ccc(Cl)cc1)N1[C@H](c2cccc(F)c2)CCC[C@@H]1C1(O)CC1`, the figures for the half-maximal inhibitory concentration (IC50) (at Cytochrome P450 3A4 [5]; at Cytochrome P450 3A4 [6]; in data set [7]) were less than 900 nM, less than 500 nM and 316 nM, respectively.

Turning to `O=C(C(O)C1([C@H]2COC[C@@H](C3CC3)N2S(=O)(=O)c2ccc(Cl)cc2)CC1)N1CC2CCC(C1)N2` (stereo not given in full), the values for the half-maximal inhibitory concentration (IC50) (on Cytochrome P450 3A4 [1]; on Cytochrome P450 3A4 [2]; in data set [3]) were 9000 nM, more than 30000 nM and 10 nM, respectively. In data set [4], the area under the curve AUC(0-t) at 6 h amounted to 254 ng·h/mL.

On to `CC(=O)N1C2CCC1CN(C(=O)CC1([C@H]3COC[C@@H](C4CC4)N3S(=O)(=O)c3ccc(Cl)cc3)CC1)C2`, for which the IC50 on Cytochrome P450 3A4 [1] worked out at 4300 nM; at Cytochrome P450 3A4 [2], 30000 nM; in data set [3], 18 nM.

Regarding `O=C(C(O)C1([C@H]2COC[C@@H](C3CC3)N2S(=O)(=O)c2ccc(Cl)cc2)CC1)N1C2CCC1CC(N1CCCCC1)C2` (stereo not given in full), the half-inhibitory concentration (IC50) on Cytochrome P450 3A4 [1] is more than 30000 nM; at Cytochrome P450 3A4 [2] it was more than 30000 nM; in data set [3] it was 24 nM. Besides, in data set [4], the area under the curve AUC(0-t) at 6 h was 267 ng·h/mL.

For `O=C(CC1([C@H]2COC[C@@H](C3CC3)N2S(=O)(=O)c2ccc(F)cc2)CC1)N1CCN(CCO)CC1`, the 50% inhibitory concentration (IC50) was 6900 nM on Cytochrome P450 3A4 [1], more than 30000 nM at Cytochrome P450 3A4 [2] and 32 nM in data set [3]. For the same molecule, in data set [4], the AUC(0-t) at 6 h is 1970 ng·h/mL.

A word on the inhibition in vivo: it is how much of the control response was suppressed. On to `CC(C)(CO)N1CCN(C(=O)CC2([C@H]3COC[C@@H](C4CC4)N3S(=O)(=O)c3ccc(Cl)cc3)CC2)CC1`, for which the IC50 at Cytochrome P450 3A4 [1] is 1900 nM; at Cytochrome P450 3A4 [2] it was more than 30000 nM; in data set [3] it was 5.9 nM. In addition, the inhibition in vivo at 30 mg/kg with Mus musculus came to 89%. Further, the AUC(0-t) at 6 h in data set [4] came to 464 ng·h/mL.

As to `O=C(CC1([C@H]2CO[C@H]3CCC[C@H]3N2S(=O)(=O)c2ccc(Cl)cc2)CC1)N1CC[C@@H](O)C1`, the figures for the IC50 (at Cytochrome P450 3A4 [1]; at Cytochrome P450 3A4 [2]; in data set [3]) were more than 30000 nM, more than 30000 nM and 16 nM, respectively.
